As usually defined, the pIC50 is the IC50 on a negative log10 scale, so that one unit is a factor of ten. A lower pIC50 goes with a high IC50.

Structures are written as SMILES. pIC50: −log10 of the molar value. Calls of active or inactive are those of the source. The calls are words filed in the database; no cut-off is given here.

A short description of test [1]: Inhibition of hedgehog signaling pathway-mediated GLI1 mRNA expression in mouse C3H10T1/2 cells after 24 hrs by RT-PCR analysis in presence of GDC-0449. Format: cell-based. The settings on record: C3H 10T1/2.
The target in test [2] is Protein smoothened (Homo sapiens) (UniProt Q99835). Briefly: Displacement of BODIPY-cyclopamine from full length human SMO receptor overexpressed in HEK293T cell membranes up to 10 uM after 5 hrs by fluorescence polarization assay. Conditions: HEK-293T. An outline of the steps: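 Membranes from HEK293T cells transfected with full-length human Smo, collected 24 h post-transfection. Cells lysed in hypotonic buffer (50 mM Tris-HCl, 1 mM EDTA, pH 7.5, protease inhibitors) by syringe passage. Membranes pelleted at 20000g after a 500g spin. Membranes (10 μg/well) incubated with BODIPY-cyclopamine (5 nM) and compound at 30 °C for 5 h. Fluorescence polarization at ex 485/em 528. Triplicate.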
Background: In fluorescence polarisation assays a small probe gives low polarisation when free and higher when bound to something large.

Test [3] in a line: Inhibition of hedgehog signaling pathway-mediated GLI1 mRNA expression in mouse C3H10T1/2 cells assessed as residual activity at 5 uM after 24 hrs by RT-PCR analysis relative to 20alpha-hydroxycholesterol/22(S)-hydroxycholesterol. The class given is cell-based. Conditions: C3H 10T1/2. Put shortly:
(§1)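 C3H10T1/2 cells co-treated with analogue and the oxysterol Hh activators 20α-hydroxycholesterol plus 22(S)-hydroxycholesterol (5 μM each) for 24 h. Gli1 mRNA measured by qPCR as % of OHC-only control (100%). Analogue at 5 μM, or at 0.5 μM where stated.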

Test [4] concerns C3H 10T1/2. Description: Effect on CYP24A1 RNA level in VDR-knockdown mouse C3H10T1/2 cells at 5 uM after 24 hrs by qPCR analysis. Format: functional, cell-based. For orientation: Quantitative PCR measures a nucleic acid by following its amplification.
A short description of test [5]: Inhibition of hedgehog signaling pathway-mediated PTCH mRNA expression in human DaOY cells after 24 hrs by RT-PCR analysis. Format: cell-based. An outline of the steps: (§2)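 ASZ001 (murine BCC) or DAOY (human medulloblastoma) cells given analogue at a range of concentrations. Gli1 and Ptch mRNA quantified by qPCR. IC50 given as mean ± SEM of at least two experiments in triplicate.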

The target of test [6] is T1, Vitamin D3 receptor (Mus musculus) (UniProt P48281).
T1 sequence (whole entry): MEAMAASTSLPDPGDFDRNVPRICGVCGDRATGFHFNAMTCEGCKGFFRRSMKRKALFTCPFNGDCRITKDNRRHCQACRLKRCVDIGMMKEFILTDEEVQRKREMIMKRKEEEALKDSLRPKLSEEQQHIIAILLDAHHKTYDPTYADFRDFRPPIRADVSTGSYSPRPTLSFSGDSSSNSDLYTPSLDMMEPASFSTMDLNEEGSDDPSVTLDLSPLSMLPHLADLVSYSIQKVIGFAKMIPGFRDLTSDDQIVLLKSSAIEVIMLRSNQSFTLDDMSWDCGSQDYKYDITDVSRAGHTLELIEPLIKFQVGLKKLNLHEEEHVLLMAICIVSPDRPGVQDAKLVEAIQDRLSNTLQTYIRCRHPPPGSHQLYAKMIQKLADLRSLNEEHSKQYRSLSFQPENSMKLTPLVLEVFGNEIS
Description: Activation of VDR in mouse ASZ001 cells assessed as upregulation of CYP24A1 mRNA expression at 5 uM after 24 hrs by RT-PCR analysis relative to DMSO-treated control. Format: cell-based. An outline of the steps: (§3)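 Cyp24A1 mRNA read by qPCR after 24 h exposure at 5 μM. Up-regulation normalized to DMSO control, set to 1.0.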

Test [7] in a line: Inhibition of hedgehog signaling pathway-mediated GLI1 mRNA expression in mouse C3H10T1/2 cells after 24 hrs by RT-PCR analysis. The class given is cell-based. Conditions: for inhibition: C3H 10T1/2; for pIC50: C3H 10T1/2, 24 h. Put shortly: (§4)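 OHC-stimulated C3H10T1/2 cells (20α- and 22(S)-hydroxycholesterol, 5 μM each) given analogue at a range of concentrations. Gli1 and Ptch mRNA quantified by qPCR. IC50 given as mean ± SEM of at least two experiments run in triplicate.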

The nature of test [8]: Inhibition of hedgehog signaling pathway-mediated PTCH mRNA expression in mouse C3H10T1/2 cells after 24 hrs by RT-PCR analysis. Conditions: C3H 10T1/2, 24 h. The class given is cell-based. Put shortly:
as §4

In test [9] the target is T2, Vitamin D3 receptor (Homo sapiens) (UniProt P11473).
T2 sequence (whole entry): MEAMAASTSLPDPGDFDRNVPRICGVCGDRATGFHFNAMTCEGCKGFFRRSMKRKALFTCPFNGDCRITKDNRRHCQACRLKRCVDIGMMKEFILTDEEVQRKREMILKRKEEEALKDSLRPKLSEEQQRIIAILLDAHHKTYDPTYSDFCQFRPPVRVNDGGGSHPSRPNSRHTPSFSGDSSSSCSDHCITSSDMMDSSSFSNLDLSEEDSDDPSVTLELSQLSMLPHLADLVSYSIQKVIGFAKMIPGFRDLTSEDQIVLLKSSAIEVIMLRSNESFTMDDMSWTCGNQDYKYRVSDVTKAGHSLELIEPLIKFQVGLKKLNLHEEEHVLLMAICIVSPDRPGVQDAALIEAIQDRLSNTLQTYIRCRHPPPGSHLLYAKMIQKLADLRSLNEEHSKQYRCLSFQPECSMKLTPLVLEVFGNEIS
Description: Activation of VDR in human DaOY cells assessed as upregulation of CYP24A1 mRNA expression at 5 uM after 24 hrs by RT-PCR analysis relative to DMSO-treated control. Format: cell-based. Put shortly: as §3

Test [10] in a line: Activation of hedgehog signaling pathway in non-targeting siRNA treated mouse C3H10T1/2 cells assessed as effect on VDR expression at 5 uM after 24 hrs by qPCR analysis. The class given is cell-based. The settings on record: C3H 10T1/2. Put shortly:
(§5)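 C3H10T1/2 cells transfected 24 h after seeding with mouse VDR-specific or nontargeting siRNA plus Lipofectamine 2000 in medium with 0.5% FBS for 6 h, then complete medium overnight. Treated 24 h post-transfection (5 μM; calcitriol 0.5 μM). RNA and cDNA prepared 24 h later (48 h post-transfection), then qPCR of VDR, Gli1 and Cyp24A1. Representative experiment in triplicate.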

Test [11] can be described thus: Inhibition of hedgehog signaling pathway-mediated GLI1 mRNA expression in human DaOY cells after 24 hrs by RT-PCR analysis. The class given is cell-based. An outline of the steps:
as §2

The target of test [12] is T1, Vitamin D3 receptor (Mus musculus). Description: Activation of VDR in mouse C3H10T1/2 cells assessed as upregulation of CYP24A1 mRNA expression at 5 uM after 24 hrs by RT-PCR analysis relative to DMSO-treated control. The class given is cell-based. The settings on record: C3H 10T1/2. Put shortly:
as §3

Test [13] can be described thus: Inhibition of hedgehog signaling pathway in non-targeting siRNA treated mouse C3H10T1/2 cells assessed as effect on VDR expression at 5 uM after 24 hrs by qPCR analysis. Format: cell-based. The settings on record: C3H 10T1/2. An outline of the steps: as §5
A short description of test [14]: Activation of hedgehog signaling pathway in VDR-knockdown mouse C3H10T1/2 cells assessed as effect on VDR expression at 5 uM after 24 hrs by qPCR analysis. The class given is cell-based. Conditions: C3H 10T1/2. An outline of the steps: as §5
Test [15] can be described thus: Inhibition of hedgehog signaling pathway-mediated GLI1 mRNA expression in mouse ASZ001 cells after 24 hrs by RT-PCR analysis. The class given is cell-based. Conditions: ASZ001, 24 h. Put shortly:
as §2

Test [16] is described as follows: Inhibition of hedgehog signaling pathway in VDR-knockdown mouse C3H10T1/2 cells assessed as effect on VDR expression at 5 uM after 24 hrs by qPCR analysis. Format: cell-based. Conditions: C3H 10T1/2. An outline of the steps: as §5
Test [17] addresses Protein smoothened (Homo sapiens) (UniProt Q99835). Description: Displacement of BODIPY-cyclopamine from full length human SMO receptor overexpressed in HEK293T cells up to 10 uM after 4 hrs by flow cytometric analysis. The class given is cell-based. The settings on record: HEK-293T. Put shortly:
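HEK293T cells transfected overnight with Myc-tagged full-length human Smo plasmid, split, then 2 days post-transfection incubated in DMEM/10% FBS with BODIPY-cyclopamine (5 nM) and test compound at 37 °C for 4 h. Cells trypsinized and resuspended in PBS. Bound BODIPY-cyclopamine read by flow cytometry. Transfection checked by anti-Myc staining. Representative experiment in triplicate.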
In general terms: Flow cytometry measures light scatter and fluorescence of single cells or particles in a stream.

In test [18] the test system is C3H 10T1/2. Description: Effect on CYP24A1 RNA level in non-targeting siRNA treated mouse C3H10T1/2 cells at 5 uM after 24 hrs by qPCR analysis. The class given is functional, cell-based. Put shortly: as §5
A short description of test [19]: Inhibition of hedgehog signaling pathway-mediated GLI1 mRNA expression in mouse C3H10T1/2 cells after 24 hrs by RT-PCR analysis in presence of (1R,3aR,4S,7aR)-7a-methyl-1-((R)-6-methylheptan-2-yl)octahydro-1H-inden-4-yl 3-hydroxybenzoate. The class given is cell-based. Conditions: C3H 10T1/2.
A short description of test [20]: Inhibition of hedgehog signaling pathway-mediated GLI1 mRNA expression in mouse C3H10T1/2 cells assessed as residual activity at 0.5 uM after 24 hrs by RT-PCR analysis relative to 20alpha-hydroxycholesterol/22(S)-hydroxycholesterol. Format: cell-based. Conditions: C3H 10T1/2. Put shortly:
as §1

Test [21] in a line: Inhibition of hedgehog signaling pathway-mediated PTCH mRNA expression in mouse ASZ001 cells up to 10 uM after 24 hrs by RT-PCR analysis. The class given is cell-based.
A short description of test [22]: Inhibition of hedgehog signaling pathway in non-targeting siRNA treated mouse C3H10T1/2 cells assessed as effect on VDR expression at 0.5 uM after 24 hrs by qPCR analysis. The class given is cell-based. Conditions: C3H 10T1/2.
Test [23] in a line: Activation of hedgehog signaling pathway in non-targeting siRNA treated mouse C3H10T1/2 cells assessed as effect on VDR expression at 0.5 uM after 24 hrs by qPCR analysis. The settings on record: C3H 10T1/2. Format: cell-based.
Test [24] relates to C3H 10T1/2. Briefly: Effect on CYP24A1 RNA level in non-targeting siRNA treated mouse C3H10T1/2 cells at 0.5 uM after 24 hrs by qPCR analysis. Format: functional, cell-based.
The nature of test [25]: Activation of hedgehog signaling pathway in VDR-knockdown mouse C3H10T1/2 cells assessed as effect on VDR expression at 0.5 uM after 24 hrs by qPCR analysis. The class given is cell-based. Conditions: C3H 10T1/2.
Test [26] is described as follows: Inhibition of hedgehog signaling pathway in VDR-knockdown mouse C3H10T1/2 cells assessed as effect on VDR expression at 0.5 uM after 24 hrs by qPCR analysis. Format: cell-based. Conditions: C3H 10T1/2.
Test [27] is described as follows: Inhibition of hedgehog signaling pathway in VDR-knockdown mouse C3H10T1/2 cells assessed as downregulation of GLI1 expression at 5 uM after 24 hrs by qPCR analysis. Conditions: C3H 10T1/2. Format: cell-based. Put shortly: as §5
Test [28] is described as follows: Inhibition of hedgehog signaling pathway in non-targeting siRNA treated mouse C3H10T1/2 cells assessed as downregulation of GLI1 expression at 5 uM after 24 hrs by qPCR analysis. Format: cell-based. The settings on record: C3H 10T1/2. An outline of the steps:
as §5

Sequence of Protein smoothened (Homo sapiens) (Q99835 whole entry): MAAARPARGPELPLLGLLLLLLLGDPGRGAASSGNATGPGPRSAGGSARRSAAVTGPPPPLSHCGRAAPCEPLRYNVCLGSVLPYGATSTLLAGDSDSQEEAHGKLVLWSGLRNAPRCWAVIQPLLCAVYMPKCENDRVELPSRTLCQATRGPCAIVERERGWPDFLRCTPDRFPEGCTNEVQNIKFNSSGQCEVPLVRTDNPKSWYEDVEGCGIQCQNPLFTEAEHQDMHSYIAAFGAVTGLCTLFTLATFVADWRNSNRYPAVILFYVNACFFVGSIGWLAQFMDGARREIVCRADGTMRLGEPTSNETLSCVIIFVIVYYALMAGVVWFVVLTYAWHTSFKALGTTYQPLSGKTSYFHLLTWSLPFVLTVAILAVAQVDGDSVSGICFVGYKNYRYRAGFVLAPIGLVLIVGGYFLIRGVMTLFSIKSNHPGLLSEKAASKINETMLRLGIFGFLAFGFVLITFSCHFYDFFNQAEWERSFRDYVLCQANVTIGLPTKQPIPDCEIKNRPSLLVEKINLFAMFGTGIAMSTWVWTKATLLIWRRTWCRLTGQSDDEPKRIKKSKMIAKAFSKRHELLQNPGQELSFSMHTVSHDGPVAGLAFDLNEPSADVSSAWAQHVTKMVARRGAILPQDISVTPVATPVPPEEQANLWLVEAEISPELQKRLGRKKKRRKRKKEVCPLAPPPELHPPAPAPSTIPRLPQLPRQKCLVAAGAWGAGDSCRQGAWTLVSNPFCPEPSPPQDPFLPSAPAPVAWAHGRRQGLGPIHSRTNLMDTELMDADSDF

Regarding `CC(C)CCC[C@@H](C)[C@H]1CC[C@H]2[C@@H](OC(=O)c3cccc(O)c3)CCC[C@]12C`, the inhibition entry in [1] is “Active”. Also, the inhibition entry in test [2], in test [13], in test [16] and in test [17] was “inactive” throughout. Further, the Activity in test [3] was 1.9%. Further, the outcome in [4], in test [10] and in test [14] was inactive. Moreover, the pIC50 in [5] is 5.44; in test [7], 6.13; in test [8] it was 5.96; in test [11] it was 5.43; in test [15] it was 5.28. In addition, the fold change (FC) in test [6] turned out to be 1.9; in test [9] it was 1.9; in test [12], 22.2. Also, the inhibition result in [7] is “Dose-dependent effect”. Besides, the result in test [18] was Active.
For `CS(=O)(=O)c1ccc(C(=O)Nc2ccc(Cl)c(-c3ccccn3)c2)c(Cl)c1`, in test [19], the inhibition entry is “Active”. In addition, in test [20], the Activity was 4.8%. Further, in test [21], the inhibition result is “inactive”.
Regarding `C=C1/C(=C\C=C2/CCC[C@]3(C)[C@@H]([C@H](C)CCCC(C)(C)O)CC[C@@H]23)C[C@@H](O)C[C@@H]1O`, the inhibition entry in [22] and in [26] was “Active” in each case. In addition, the outcome in [23], in test [24] and in [25] was Active.
With `C=C1CC[C@H](O)C/C1=C/C=C1\CCC[C@]2(C)[C@@H]([C@H](C)CCCC(C)C)CC[C@@H]12` [CHOLECALCIFEROL], the inhibition entry in [1], in test [13], in test [16] and in test [28] was “Active” each time. Moreover, the inhibition result in test [2], in test [27], in test [21] and in [17] was “inactive” throughout. The Activity in test [3] was 35.7%. Also, the pIC50 in test [5] is under 5.00; in test [7], 5.39; in test [8], 5.54; in test [11], under 5.00; in test [15], 5.68. Further, the fold change (FC) in test [6] is 764; in [9], 149; in test [12] it was 8340. For the same compound, the inhibition entry in [7] is “Dose-dependent effect”. In addition, the result in test [10], in [14] and in test [18] was Active.

The record behind these values is ChEMBL document CHEMBL3259768, “Structure-activity relationships for vitamin D3-based aromatic a-ring analogues as hedgehog pathway inhibitors” (J Med Chem, 2014).
